Measured values reported in ChEMBL document CHEMBL5113456, “2-Aminopyridines with a shortened amino sidechain as potent, selective, and highly permeable human neuronal nitric oxide synthase inhibitors” (Bioorg Med Chem, 2022).
pKi: −log10 of the molar value.

Target: Nitric oxide synthase, inducible (Homo sapiens, UniProt P35228)
Assay: Inhibition of human iNOS using L-arginine as substrate assessed as reduction in NO production in the presence of NADPH by NO-hemoglobin capture assay
Conditions: not given
Method in brief: (§1)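 Ki was obtained from IC50 by the Cheng–Prusoff equation. […] Enzyme was purified human NOS isoform. Assay buffer was 100 mM HEPES, 10% glycerol, pH 7.4–7.5, and stock buffer was 100 mM HEPES, pH 7.4–7.5. Plate reader syringe lines were equilibrated with assay buffer before the run.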

Chain of Nitric oxide synthase, inducible (P35228 whole entry): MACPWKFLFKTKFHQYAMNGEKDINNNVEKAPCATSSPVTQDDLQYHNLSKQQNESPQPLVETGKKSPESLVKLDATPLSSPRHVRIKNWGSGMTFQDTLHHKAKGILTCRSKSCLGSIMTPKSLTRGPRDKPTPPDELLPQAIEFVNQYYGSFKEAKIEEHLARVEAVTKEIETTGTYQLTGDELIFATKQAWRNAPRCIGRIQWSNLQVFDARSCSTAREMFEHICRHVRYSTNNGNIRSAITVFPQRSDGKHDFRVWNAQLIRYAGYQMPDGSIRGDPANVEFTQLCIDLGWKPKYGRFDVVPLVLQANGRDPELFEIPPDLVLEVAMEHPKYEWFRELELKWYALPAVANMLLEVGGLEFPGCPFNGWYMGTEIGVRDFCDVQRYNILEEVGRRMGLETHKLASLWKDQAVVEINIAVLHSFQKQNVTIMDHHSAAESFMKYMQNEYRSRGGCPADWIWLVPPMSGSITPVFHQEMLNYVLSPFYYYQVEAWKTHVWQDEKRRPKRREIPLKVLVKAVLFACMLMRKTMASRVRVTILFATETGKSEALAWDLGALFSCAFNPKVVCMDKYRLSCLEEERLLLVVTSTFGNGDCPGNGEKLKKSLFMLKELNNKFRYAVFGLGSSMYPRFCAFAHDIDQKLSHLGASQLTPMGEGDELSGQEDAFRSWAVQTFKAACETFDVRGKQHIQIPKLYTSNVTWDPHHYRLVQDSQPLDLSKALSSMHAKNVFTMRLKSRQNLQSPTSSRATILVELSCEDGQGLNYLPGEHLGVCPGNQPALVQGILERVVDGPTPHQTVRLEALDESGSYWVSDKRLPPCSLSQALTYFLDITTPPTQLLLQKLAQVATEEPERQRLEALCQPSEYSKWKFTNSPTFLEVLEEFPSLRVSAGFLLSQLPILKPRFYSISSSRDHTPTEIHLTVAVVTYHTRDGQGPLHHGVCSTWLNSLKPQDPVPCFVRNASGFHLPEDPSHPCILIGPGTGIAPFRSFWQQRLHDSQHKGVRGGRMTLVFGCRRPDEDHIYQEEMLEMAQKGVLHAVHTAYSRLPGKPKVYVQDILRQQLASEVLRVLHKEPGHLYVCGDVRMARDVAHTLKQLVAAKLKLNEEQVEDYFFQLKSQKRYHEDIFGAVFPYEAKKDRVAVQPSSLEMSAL

SMILES | pKi
Cc1cc(N)nc(CCCN2CC(F)(F)C2)c1 | 5.36
Cc1cc(N)nc(CCCCN(C)C)c1 | 5.12
Cc1cc(N)nc(C#CCCN(C)C)c1 | 4.53

Further lines, results first:

pKi | SMILES
4.56 | Cc1cc(N)nc(C#CCN2CCC(F)(F)CC2)c1
5.19 | Cc1cc(N)nc(CCCN2CCC(F)(F)CC2)c1
4.96 | Cc1cc(N)nc(C#CCN2CC(F)(F)C2)c1

Target: T1, Nitric oxide synthase 3 (Homo sapiens, UniProt P29474)
T1 sequence (P29474 whole entry): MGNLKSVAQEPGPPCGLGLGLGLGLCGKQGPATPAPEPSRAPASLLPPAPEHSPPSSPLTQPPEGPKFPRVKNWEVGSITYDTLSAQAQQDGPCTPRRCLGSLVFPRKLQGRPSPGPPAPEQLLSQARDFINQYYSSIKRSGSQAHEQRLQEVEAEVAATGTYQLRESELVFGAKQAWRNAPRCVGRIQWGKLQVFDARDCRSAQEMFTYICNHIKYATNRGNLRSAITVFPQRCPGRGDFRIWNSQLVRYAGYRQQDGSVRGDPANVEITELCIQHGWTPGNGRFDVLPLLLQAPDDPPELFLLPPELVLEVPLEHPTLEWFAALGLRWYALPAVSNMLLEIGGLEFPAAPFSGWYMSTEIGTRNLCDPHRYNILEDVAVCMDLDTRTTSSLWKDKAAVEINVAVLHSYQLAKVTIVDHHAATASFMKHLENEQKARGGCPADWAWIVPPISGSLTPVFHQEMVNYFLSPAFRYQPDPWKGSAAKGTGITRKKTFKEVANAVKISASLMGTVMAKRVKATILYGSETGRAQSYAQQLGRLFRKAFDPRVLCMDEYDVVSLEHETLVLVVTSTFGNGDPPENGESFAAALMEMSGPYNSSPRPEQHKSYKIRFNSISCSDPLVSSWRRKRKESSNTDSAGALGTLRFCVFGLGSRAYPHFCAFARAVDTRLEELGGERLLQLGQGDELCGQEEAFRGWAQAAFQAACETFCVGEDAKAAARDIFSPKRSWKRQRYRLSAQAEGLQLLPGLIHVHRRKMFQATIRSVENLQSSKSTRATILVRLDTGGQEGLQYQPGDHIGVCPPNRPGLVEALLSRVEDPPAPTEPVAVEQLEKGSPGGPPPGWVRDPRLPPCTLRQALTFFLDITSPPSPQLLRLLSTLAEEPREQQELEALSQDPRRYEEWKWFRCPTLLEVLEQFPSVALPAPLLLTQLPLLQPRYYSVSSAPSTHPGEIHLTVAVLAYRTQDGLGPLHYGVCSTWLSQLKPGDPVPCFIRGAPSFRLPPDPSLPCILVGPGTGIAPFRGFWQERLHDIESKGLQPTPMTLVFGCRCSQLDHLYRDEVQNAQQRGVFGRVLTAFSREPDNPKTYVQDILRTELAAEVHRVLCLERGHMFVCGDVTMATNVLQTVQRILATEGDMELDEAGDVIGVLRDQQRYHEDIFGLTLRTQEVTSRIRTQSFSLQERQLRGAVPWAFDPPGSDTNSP
Assay: Inhibition of human eNOS using L-arginine as substrate assessed as reduction in NO production in the presence of NADPH by NO-hemoglobin capture assay
Conditions: not given
Method in brief: as §1

SMILES | pKi
Cc1cc(N)nc(C#CCN2CCN(C)CC2)c1 | 4.36
Cc1cc(N)nc(CCCN2CC(F)(F)C2)c1 | 5.20
Cc1cc(N)nc(CCCN2CCN(C)CC2)c1 | 4.90
Cc1cc(N)nc(CCCCN(C)C)c1 | 5.13
Cc1cc(N)nc(C#CCCN(C)C)c1 | 4.15

Continued by rising pKi, values first:

pKi | SMILES
4.72 | Cc1cc(N)nc(C#CCN2CCC(F)(F)CC2)c1
4.73 | Cc1cc(N)nc(CCCN2CCC(F)(F)CC2)c1
5.29 | Cc1cc(N)nc(C#CCN2CC(F)(F)C2)c1
5.44 | Cc1cc(N)nc(CCCN(C)C)c1
5.72 | CNCC#Cc1cc(C)cc(N)n1
5.83 | CNCCCc1cc(C)cc(N)n1

Target: Nitric oxide synthase 1 (Rattus norvegicus, UniProt P29476)
Sequence (P29476 whole entry): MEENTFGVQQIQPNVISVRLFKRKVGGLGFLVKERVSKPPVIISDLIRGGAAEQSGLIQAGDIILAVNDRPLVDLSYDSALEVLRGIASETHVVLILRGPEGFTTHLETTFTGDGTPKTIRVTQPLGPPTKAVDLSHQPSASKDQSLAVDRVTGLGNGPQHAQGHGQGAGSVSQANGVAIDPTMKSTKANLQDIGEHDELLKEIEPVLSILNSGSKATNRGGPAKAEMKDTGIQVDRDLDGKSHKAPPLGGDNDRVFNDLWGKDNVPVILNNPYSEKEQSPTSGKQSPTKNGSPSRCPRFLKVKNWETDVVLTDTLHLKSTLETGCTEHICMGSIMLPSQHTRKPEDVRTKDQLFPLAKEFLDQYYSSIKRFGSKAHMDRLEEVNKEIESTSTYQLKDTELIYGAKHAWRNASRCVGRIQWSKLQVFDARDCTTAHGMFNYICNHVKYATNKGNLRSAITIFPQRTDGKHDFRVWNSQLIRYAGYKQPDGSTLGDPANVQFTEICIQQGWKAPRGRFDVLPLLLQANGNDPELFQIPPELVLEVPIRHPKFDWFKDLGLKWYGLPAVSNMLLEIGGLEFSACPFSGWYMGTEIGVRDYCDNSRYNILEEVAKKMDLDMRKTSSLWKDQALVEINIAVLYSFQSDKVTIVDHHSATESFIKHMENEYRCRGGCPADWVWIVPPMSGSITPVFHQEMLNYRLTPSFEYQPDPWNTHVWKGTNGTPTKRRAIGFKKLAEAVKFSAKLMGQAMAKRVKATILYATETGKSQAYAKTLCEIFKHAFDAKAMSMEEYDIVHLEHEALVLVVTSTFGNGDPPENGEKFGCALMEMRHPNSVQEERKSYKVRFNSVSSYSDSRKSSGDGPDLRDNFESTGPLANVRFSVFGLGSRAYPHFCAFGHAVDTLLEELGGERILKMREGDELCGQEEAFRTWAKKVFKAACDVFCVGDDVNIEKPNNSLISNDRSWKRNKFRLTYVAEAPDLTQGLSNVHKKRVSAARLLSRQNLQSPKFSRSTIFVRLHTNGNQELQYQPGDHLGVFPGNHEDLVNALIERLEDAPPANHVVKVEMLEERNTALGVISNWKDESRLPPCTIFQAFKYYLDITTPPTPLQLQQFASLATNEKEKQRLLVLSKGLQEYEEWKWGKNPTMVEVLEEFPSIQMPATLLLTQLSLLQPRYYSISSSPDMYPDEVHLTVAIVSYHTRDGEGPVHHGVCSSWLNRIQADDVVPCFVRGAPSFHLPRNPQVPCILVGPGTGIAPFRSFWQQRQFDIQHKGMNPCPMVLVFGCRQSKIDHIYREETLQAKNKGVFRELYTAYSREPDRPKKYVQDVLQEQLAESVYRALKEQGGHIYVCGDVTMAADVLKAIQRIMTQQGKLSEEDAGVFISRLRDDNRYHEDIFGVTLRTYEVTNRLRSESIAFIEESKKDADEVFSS
Conditions: not given

SMILES | pKi
Cc1cc(N)nc(CCCN2CC(F)(F)C2)c1 | 7.02
Cc1cc(N)nc(CCCN2CCN(C)CC2)c1 | 7.25
Cc1cc(N)nc(C#CCCN(C)C)c1 | 6.62

The next lines start with the values.

pKi | SMILES
5.80 | Cc1cc(N)nc(C#CCN2CCC(F)(F)CC2)c1
7.34 | Cc1cc(N)nc(CCCN2CCC(F)(F)CC2)c1
6.33 | Cc1cc(N)nc(C#CCN2CC(F)(F)C2)c1

System: not listed separately
Assay: Effective permeability of compound in PBS buffer at pH 7.4 at 200 uM incubated for 17 hrs by PAMPA-BBB assay
Format: ADME
Conditions: read-out: Peff

SMILES | Papp at 17 h, 200 µM [×10⁻⁶ cm/s]
Cc1cc(N)nc(C#CCN2CCN(C)CC2)c1 | 3.2
Cc1cc(N)nc(CCCN2CC(F)(F)C2)c1 | 17.5
Cc1cc(N)nc(CCCN2CCN(C)CC2)c1 | 2.2
Cc1cc(N)nc(CCCCN(C)C)c1 | 2.3
Cc1cc(N)nc(C#CCCN(C)C)c1 | 4.7

Results, then the compound that gave them:

Papp at 17 h, 200 µM [×10⁻⁶ cm/s] | SMILES
21.1 | Cc1cc(N)nc(C#CCN2CCC(F)(F)CC2)c1
17.3 | Cc1cc(N)nc(CCCN2CCC(F)(F)CC2)c1
19.6 | Cc1cc(N)nc(C#CCN2CC(F)(F)C2)c1
2 | Cc1cc(N)nc(CCCN(C)C)c1
4.7 | CNCC#Cc1cc(C)cc(N)n1
0.96 | CNCCCc1cc(C)cc(N)n1

Target: Nitric oxide synthase 1 (Homo sapiens, UniProt P29475)
Sequence (P29475 whole entry): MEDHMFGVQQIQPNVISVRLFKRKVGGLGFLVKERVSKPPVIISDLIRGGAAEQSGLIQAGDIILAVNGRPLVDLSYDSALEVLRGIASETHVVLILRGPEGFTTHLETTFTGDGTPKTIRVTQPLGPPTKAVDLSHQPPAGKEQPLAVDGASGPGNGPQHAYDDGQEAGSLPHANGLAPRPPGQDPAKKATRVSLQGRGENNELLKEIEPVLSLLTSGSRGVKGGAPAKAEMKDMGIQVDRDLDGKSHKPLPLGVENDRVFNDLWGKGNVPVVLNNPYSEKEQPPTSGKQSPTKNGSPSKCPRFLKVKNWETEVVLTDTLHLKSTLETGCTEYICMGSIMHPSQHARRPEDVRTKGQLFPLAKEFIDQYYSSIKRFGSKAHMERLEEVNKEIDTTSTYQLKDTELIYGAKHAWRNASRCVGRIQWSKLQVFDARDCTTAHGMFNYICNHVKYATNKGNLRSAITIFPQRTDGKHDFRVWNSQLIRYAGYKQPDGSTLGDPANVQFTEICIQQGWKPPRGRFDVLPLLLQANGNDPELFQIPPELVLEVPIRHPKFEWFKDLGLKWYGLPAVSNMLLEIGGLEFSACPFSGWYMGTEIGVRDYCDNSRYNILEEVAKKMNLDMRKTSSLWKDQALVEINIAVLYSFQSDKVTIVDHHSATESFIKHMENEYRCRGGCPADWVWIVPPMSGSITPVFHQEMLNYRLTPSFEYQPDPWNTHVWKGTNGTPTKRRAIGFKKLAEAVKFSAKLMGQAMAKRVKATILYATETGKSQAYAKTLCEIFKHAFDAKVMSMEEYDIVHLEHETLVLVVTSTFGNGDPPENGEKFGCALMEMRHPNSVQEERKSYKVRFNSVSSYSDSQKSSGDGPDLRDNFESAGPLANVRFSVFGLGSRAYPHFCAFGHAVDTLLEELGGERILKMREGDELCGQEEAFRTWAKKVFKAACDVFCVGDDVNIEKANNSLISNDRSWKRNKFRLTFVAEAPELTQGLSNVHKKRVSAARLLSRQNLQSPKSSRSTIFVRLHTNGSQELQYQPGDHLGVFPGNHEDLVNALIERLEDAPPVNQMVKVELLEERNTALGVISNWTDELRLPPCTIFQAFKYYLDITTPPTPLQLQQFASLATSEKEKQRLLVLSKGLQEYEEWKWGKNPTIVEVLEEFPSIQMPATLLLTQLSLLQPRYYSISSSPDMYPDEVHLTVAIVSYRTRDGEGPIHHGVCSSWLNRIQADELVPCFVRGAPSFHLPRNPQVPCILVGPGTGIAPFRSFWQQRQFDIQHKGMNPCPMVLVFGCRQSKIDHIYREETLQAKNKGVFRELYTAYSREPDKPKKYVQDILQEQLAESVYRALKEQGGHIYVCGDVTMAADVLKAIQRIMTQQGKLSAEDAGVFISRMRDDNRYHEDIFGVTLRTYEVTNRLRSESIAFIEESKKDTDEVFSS
Conditions: not given

SMILES | pKi
Cc1cc(N)nc(CCCN2CC(F)(F)C2)c1 | 6.83
Cc1cc(N)nc(C#CCCN(C)C)c1 | 6.49

Further lines, results first:

pKi | SMILES
5.84 | Cc1cc(N)nc(C#CCN2CCC(F)(F)CC2)c1
7.32 | Cc1cc(N)nc(CCCN2CCC(F)(F)CC2)c1
6.31 | Cc1cc(N)nc(C#CCN2CC(F)(F)C2)c1
